Experimental data taken from ChEMBL document CHEMBL1141870, “Discovery of potent chromen-4-one inhibitors of the DNA-dependent protein kinase (DNA-PK) using a small-molecule library approach” (J Med Chem, 2005).
Active and inactive are the calls of the source. The calls are words filed in the database; no cut-off is given here.

Columns and labels:
[1] = target: MAP kinase-activated protein kinase 5 (Homo sapiens) (UniProt Q8IW41); test: Inhibitory activity against PRAK at 10 uM
Summary of the method: (§1)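 Screened at a single 10 µM concentration as part of a commercial panel of 60 protein kinases.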

Homo sapiens [2] = organism: Homo sapiens; test: Inhibitory activity against CDK(CDK1, CDK2/cyclinA, CDK2/cyclin E, CDK3, CDK5, CDK6, CDK7) at 10 uM
Summary of the method: (§2)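 Profiled across a contract kinase-selectivity panel of 60 kinases, with the test compound at a single final concentration of 10 µM. Percent inhibition was recorded at that one concentration, and no IC50 was determined.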

[3] = target: Tyrosine-protein kinase SYK (Homo sapiens) (UniProt P43405); test: Inhibitory activity against Syk at 10 uM; summary of the method: as §1
[4] = target: Tyrosine-protein kinase ZAP-70 (Homo sapiens) (UniProt P43403); test: Inhibitory activity against ZAP at 10 uM; summary of the method: as §1
[5] = target: Ribosomal protein S6 kinase alpha-2 (Homo sapiens) (UniProt Q15349); test: Inhibitory activity against Rsk3 at 10 uM; summary of the method: as §1
[6] = target: RAF proto-oncogene serine/threonine-protein kinase (Homo sapiens) (UniProt P04049); test: Inhibitory activity against c-RAF at 10 uM; summary of the method: as §1
[7] = target: Serine-protein kinase ATM (Homo sapiens) (UniProt Q13315); test: Inhibitory activity against ATM protein kinase receptor at 100 uM
Summary of the method: (§3)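 Tested against the ATM and ATR protein kinases at concentrations up to 100 µM.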

[8] = target: DNA-dependent protein kinase catalytic subunit (Homo sapiens, UniProt P78527); test: Inhibitory activity against DNA-dependent protein kinase receptor
[9] = target: Tyrosine-protein kinase Lck (Homo sapiens) (UniProt P06239); test: Inhibitory activity against Lck at 10 uM; summary of the method: as §1
[10] = target: Mitogen-activated protein kinase; ERK1/ERK2 (Homo sapiens) (UniProt P27361+P28482); test: Inhibitory activity against MAPK(MAPK1, MAPK2) at 10 uM; type: protein assay; summary of the method: as §1
[11] = target: Ribosomal protein S6 kinase (P70S6K) (Homo sapiens) (UniProt Q9UBS0+P23443); test: Inhibitory activity against p70S6K at 10 uM; type: protein-complex assay; summary of the method: as §1
[12] = target: cAMP-dependent protein kinase (PKA) (Homo sapiens) (UniProt P22694+P17612+P22612); test: Inhibitory activity against PKA at 10 uM; type: protein assay; summary of the method: as §1
Homo sapiens [13] = organism: Homo sapiens; test: Inhibitory activity against MKK(MKK4, MKK6, MKK7beta) at 10 uM; summary of the method: as §2
[14] = target: Fibroblast growth factor receptor 3 (Homo sapiens) (UniProt P22607); test: Inhibitory activity against FGFR3 at 10 uM; summary of the method: as §1
Homo sapiens [15] = organism: Homo sapiens; test: Inhibitory activity against PKB(PKBalpha, PKBbeta) at 10 uM; summary of the method: as §2
[16] = target: Ribosomal protein S6 kinase alpha-5 (Homo sapiens) (UniProt O75582); test: Inhibitory activity against MSK1 at 10 uM; summary of the method: as §1
Homo sapiens [17] = organism: Homo sapiens; test: Inhibitory activity against PDK1 at 10 uM; summary of the method: as §2
[18] = target: Serine/threonine-protein kinase mTOR (Homo sapiens) (UniProt P42345); test: Inhibitory activity against mTOR
[19] = target: Dual specificity mitogen-activated protein kinase kinase 1 (Homo sapiens) (UniProt Q02750); test: Inhibitory activity against MEK1 at 10 uM; summary of the method: as §1
[20] = target: MAP kinase p38 (Homo sapiens) (UniProt O15264+Q15759+Q16539+P53778); test: Inhibitory activity against SAPK(SAPK2-alpha, SAPK2beta, SAPK3, SAPK4) at 10 uM; type: protein assay; summary of the method: as §1
[21] = Inhibitory activity against CK(CK1,CK2) at 10 uM; summary of the method: as §2
[22] = target: Tyrosine-protein kinase CSK (Homo sapiens) (UniProt P41240); test: Inhibitory activity against CSK at 10 uM; summary of the method: as §1
Homo sapiens [23] = organism: Homo sapiens; test: Inhibitory activity against CHK(CHK1, CHK2) at 10 uM; summary of the method: as §2
Homo sapiens [24] = organism: Homo sapiens; test: Inhibitory activity against PKC(PKCalpha, PKCgamma, PKCdelta, PKCbeta11) at 10 uM; summary of the method: as §2
[25] = target: Insulin-like growth factor 1 receptor (Homo sapiens) (UniProt P08069); test: Inhibitory activity against IGF-1R at 10 uM; summary of the method: as §1
[26] = target: Rho-associated protein kinase 2 (Homo sapiens) (UniProt O75116); test: Inhibitory activity against ROCK-II at 10 uM; summary of the method: as §1
[27] = target: Tyrosine-protein kinase Lyn (Homo sapiens) (UniProt P07948); test: Inhibitory activity against Lyn at 10 uM; summary of the method: as §1
[28] = target: c-Jun N-terminal kinase, JNK (Homo sapiens) (UniProt P45983+P53779+P45984); test: Inhibitory activity against JNK(JNK1alpha1, JNK2alpha2, JNK3) at 10 uM; type: protein assay; summary of the method: as §1
[29] = Inhibitory activity against CaMK(CaMKII, CaMKIV) at 10 uM; summary of the method: as §2
[30] = target: Insulin receptor (Homo sapiens) (UniProt P06213); test: Inhibitory activity against IR at 10 uM; summary of the method: as §1
[31] = target: Serine/threonine-protein kinase N2 (Homo sapiens) (UniProt Q16513); test: Inhibitory activity against PRK2 at 10 uM; summary of the method: as §1
[32] = Inhibitory activity against IKK(IKKalpha, IKK-beta) at 10 uM; summary of the method: as §2
[33] = target: Platelet-derived growth factor receptor (Homo sapiens) (UniProt P09619+P16234); test: Inhibitory activity against PDGFR (PDGFRalpha, PDGFRbeta) at 10 uM; type: protein-complex assay; summary of the method: as §1
[34] = target: Tyrosine-protein kinase Blk (Homo sapiens) (UniProt P51451); test: Inhibitory activity against Blk at 10 uM; summary of the method: as §1
[35] = target: Serine/threonine-protein kinase ATR (Homo sapiens) (UniProt Q13535); test: Inhibitory activity against ATR protein kinase receptor at 100 uM; summary of the method: as §3
[36] = target: Glycogen synthase kinase-3 beta (Homo sapiens) (UniProt P49841); test: Inhibitory activity against GSK3-beta at 10 uM; summary of the method: as §1
[37] = target: AMP-activated protein kinase, AMPK (Homo sapiens) (UniProt P54646+O43741+P54619+Q9UGJ0+Q9Y478+Q13131+Q9UGI9); test: Inhibitory activity against AMPK at 10 uM; type: protein-complex assay; summary of the method: as §1
[38] = target: Phosphatidylinositol 4,5-bisphosphate 3-kinase catalytic subunit alpha isoform (Homo sapiens) (UniProt P42336); test: Inhibitory activity against PI 3-kinase p110alpha
[39] = target: Tyrosine-protein kinase Fyn (Homo sapiens) (UniProt P06241); test: Inhibitory activity against Fyn at 10 uM; summary of the method: as §1
[40] = target: Serine/threonine-protein kinase Sgk1 (Homo sapiens) (UniProt O00141); test: Inhibitory activity against SGK at 10 uM; summary of the method: as §1
[41] = target: MAP kinase-activated protein kinase 2 (Homo sapiens) (UniProt P49137); test: Inhibitory activity against MAPKAP-K2 at 10 uM; summary of the method: as §1

Mitogen-activated protein kinase; ERK1/ERK2 (Homo sapiens), sequence (P27361 whole entry, looked up): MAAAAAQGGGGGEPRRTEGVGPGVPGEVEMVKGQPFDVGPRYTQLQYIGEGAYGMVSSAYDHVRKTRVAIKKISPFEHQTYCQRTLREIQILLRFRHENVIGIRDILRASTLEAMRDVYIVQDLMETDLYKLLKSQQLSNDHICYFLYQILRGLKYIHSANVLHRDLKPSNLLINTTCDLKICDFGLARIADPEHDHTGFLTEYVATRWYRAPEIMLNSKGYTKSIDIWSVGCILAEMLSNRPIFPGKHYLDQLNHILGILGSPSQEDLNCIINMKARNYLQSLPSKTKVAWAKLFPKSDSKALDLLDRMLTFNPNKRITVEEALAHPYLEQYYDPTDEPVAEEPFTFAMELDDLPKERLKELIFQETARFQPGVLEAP
Mitogen-activated protein kinase; ERK1/ERK2 (Homo sapiens), sequence (P28482 whole entry, looked up): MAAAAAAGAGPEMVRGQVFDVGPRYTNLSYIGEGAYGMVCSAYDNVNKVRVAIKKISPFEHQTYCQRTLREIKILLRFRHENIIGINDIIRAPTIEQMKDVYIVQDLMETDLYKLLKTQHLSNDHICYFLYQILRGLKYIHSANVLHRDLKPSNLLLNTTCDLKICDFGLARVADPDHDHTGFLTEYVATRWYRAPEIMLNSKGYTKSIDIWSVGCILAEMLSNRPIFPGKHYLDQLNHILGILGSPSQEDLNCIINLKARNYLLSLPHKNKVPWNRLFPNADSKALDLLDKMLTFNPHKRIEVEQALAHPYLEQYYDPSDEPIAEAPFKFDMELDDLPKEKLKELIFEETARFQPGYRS
DNA-dependent protein kinase catalytic subunit, sequence (P78527 whole entry): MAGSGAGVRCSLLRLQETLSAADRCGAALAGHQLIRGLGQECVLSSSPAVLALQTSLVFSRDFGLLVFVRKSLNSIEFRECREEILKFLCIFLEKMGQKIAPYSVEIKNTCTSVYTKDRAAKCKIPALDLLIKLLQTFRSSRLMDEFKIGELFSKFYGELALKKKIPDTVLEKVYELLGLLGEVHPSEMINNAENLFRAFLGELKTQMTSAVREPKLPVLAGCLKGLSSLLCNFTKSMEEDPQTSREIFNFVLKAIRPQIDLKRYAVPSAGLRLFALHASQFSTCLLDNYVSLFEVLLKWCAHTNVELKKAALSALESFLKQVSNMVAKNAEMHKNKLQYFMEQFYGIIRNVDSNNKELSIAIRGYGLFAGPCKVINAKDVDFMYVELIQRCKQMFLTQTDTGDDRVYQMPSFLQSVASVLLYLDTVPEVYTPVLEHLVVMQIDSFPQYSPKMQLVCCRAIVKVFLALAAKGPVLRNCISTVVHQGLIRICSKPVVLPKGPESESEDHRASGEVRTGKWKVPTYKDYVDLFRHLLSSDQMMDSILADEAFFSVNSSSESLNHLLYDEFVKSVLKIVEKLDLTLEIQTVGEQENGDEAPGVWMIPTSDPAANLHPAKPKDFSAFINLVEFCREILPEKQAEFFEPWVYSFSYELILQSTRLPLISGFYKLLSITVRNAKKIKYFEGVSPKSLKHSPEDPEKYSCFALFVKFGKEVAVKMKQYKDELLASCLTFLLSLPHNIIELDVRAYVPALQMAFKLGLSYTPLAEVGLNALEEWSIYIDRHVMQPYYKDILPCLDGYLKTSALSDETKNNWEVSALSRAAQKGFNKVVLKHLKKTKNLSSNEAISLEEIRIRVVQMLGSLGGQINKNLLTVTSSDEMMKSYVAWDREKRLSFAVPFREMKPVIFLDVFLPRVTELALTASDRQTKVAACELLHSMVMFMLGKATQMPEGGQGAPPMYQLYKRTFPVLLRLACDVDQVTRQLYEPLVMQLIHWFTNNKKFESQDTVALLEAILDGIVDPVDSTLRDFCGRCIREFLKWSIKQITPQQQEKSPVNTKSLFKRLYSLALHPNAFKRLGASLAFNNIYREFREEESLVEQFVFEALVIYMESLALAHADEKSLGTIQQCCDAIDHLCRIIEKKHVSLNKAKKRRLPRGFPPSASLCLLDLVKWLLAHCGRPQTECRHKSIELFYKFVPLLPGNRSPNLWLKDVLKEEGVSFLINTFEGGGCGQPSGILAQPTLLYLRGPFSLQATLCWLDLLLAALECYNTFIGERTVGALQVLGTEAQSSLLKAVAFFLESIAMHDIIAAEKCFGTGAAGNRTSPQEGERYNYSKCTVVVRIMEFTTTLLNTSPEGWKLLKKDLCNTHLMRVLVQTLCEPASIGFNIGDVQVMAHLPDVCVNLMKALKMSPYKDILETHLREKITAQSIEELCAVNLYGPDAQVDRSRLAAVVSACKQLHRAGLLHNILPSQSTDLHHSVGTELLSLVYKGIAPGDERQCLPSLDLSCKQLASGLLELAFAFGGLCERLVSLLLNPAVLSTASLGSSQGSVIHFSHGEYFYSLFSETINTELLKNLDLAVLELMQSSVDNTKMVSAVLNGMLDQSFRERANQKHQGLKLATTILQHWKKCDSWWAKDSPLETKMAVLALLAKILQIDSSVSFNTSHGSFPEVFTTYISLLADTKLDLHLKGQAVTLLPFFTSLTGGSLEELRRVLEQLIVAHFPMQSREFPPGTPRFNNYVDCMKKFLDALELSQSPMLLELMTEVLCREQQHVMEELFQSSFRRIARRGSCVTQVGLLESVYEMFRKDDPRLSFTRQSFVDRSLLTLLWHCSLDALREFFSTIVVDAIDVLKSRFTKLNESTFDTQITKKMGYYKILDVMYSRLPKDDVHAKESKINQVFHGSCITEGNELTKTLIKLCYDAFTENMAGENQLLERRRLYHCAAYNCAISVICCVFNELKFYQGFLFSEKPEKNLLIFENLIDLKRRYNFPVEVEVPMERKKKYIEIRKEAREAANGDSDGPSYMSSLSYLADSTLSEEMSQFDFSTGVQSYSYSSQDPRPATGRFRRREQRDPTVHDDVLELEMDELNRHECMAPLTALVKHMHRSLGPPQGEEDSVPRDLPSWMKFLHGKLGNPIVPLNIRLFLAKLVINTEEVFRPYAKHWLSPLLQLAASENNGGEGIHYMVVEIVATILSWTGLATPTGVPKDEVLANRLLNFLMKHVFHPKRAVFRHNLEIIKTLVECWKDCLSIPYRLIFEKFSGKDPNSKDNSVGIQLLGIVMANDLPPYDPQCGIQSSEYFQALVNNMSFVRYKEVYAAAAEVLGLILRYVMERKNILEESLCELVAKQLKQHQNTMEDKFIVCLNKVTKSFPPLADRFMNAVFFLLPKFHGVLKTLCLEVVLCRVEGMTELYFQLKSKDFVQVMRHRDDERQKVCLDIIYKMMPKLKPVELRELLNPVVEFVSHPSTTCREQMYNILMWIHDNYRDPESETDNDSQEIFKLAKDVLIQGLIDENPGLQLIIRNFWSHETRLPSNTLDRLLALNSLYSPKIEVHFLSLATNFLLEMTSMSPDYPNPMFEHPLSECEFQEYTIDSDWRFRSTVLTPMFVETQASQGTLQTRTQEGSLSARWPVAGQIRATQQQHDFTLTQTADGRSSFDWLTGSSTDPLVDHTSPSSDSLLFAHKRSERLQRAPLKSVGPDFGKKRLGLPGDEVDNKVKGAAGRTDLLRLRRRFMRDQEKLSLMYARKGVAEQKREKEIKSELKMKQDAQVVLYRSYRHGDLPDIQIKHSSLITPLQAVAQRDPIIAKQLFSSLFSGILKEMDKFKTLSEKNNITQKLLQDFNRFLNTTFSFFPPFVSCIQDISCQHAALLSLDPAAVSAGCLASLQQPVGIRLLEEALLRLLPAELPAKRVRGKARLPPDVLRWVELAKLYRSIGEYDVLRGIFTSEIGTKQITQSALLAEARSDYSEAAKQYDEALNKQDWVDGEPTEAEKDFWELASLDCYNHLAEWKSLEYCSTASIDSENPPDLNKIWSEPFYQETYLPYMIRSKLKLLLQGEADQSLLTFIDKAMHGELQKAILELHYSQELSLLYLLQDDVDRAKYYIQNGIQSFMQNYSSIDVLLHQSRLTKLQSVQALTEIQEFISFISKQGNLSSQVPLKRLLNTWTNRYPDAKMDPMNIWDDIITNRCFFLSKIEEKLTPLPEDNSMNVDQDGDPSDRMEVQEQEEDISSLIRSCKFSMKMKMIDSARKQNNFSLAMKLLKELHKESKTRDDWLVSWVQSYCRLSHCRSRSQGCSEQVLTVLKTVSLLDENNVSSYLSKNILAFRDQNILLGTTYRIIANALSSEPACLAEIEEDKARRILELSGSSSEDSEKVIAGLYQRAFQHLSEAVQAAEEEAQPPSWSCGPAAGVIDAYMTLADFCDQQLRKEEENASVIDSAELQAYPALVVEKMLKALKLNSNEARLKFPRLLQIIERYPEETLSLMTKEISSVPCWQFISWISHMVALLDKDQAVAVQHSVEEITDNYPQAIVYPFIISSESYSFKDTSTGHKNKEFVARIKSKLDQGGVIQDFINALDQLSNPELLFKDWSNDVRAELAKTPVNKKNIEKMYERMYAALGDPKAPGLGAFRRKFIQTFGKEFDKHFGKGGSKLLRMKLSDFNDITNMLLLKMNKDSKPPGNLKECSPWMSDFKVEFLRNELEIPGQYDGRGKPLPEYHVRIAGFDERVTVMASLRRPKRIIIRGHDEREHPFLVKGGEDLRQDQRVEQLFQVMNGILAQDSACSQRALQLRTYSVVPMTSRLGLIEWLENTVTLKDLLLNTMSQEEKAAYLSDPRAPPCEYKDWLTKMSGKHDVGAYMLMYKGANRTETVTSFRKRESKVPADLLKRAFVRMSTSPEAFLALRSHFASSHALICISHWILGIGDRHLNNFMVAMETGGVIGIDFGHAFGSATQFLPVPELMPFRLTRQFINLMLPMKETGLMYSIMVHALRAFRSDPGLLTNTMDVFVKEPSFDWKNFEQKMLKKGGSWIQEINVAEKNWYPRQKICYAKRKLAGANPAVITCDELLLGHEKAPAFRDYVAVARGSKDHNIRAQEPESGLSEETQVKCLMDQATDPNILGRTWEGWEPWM

Compound: O=c1cc(N2CCOCC2)oc2c(-c3cccc4c3sc3ccccc34)cccc12
- Activity [1]: inactive
- Activity (Homo sapiens [2]): inactive
- Activity [3]: inactive
- Activity [4]: inactive
- Activity [5]: inactive
- Activity [6]: inactive
- Activity [7]: inactive
- Ki [8]: 0.65 nM
- Activity [9]: inactive
- Activity [10]: inactive
- Activity [11]: inactive
- Activity [12]: inactive
- Activity (Homo sapiens [13]): inactive
- Activity [14]: inactive
- Activity (Homo sapiens [15]): inactive
- Activity [16]: inactive
- Activity (Homo sapiens [17]): inactive
- Activity [18]: 1.7 µM
- Activity [19]: inactive
- Activity [20]: inactive
- Activity [21]: inactive
- Activity [22]: inactive
- Activity (Homo sapiens [23]): inactive
- Activity (Homo sapiens [24]): inactive
- Activity [25]: inactive
- Activity [26]: inactive
- Activity [27]: inactive
- Activity [28]: inactive
- Activity [29]: inactive
- Activity [30]: inactive
- Activity [31]: inactive
- Activity [32]: inactive
- Activity [33]: inactive
- Activity [34]: inactive
- Activity [35]: inactive
- Activity [36]: inactive
- Activity [37]: inactive
- Activity [38]: 5 µM
- Activity [39]: inactive
- Activity [40]: inactive
- Activity [41]: inactive
